Results: ChEMBL document CHEMBL1240390, “Activity of dalbavancin against Bacillus anthracis in vitro and in a mouse inhalation anthrax model” (Antimicrob Agents Chemother, 2010)
Converted amounts (≈) assume the structure as drawn.

How the values were obtained:
Bacillus anthracis [1] = test: Antimicrobial activity against Bacillus anthracis str. Ames infected in BALB/c mouse prophylaxis model assessed as mouse survival at >=30 mg/kg, ip administered 24 hrs post infection every 36 hrs for 14 days measured after 42 days; format: functional
Bacillus anthracis [2] = test: Antimicrobial activity against Bacillus anthracis str. Ames infected in BALB/c mouse prophylaxis model assessed as mouse survival at 120 mg/kg, ip administered 48 hrs post infection every 72 hrs for 14 days measured after 42 days; format: functional; details: route intraperitoneal
[3] = Cmax in ICR mouse at 20 mg/kg, ip after 2 hrs; format: ADME, organism-based; set-up: dose 20 mg/kg, route intraperitoneal; details: in vivo
How it was run: (§1)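 Female ICR mice, 23 to 27 g, given single 5 or 20 mg/kg doses i.p. or i.v. (tail vein) in 5% glucose. Plasma was taken by cardiac puncture under halothane at 0.08 to 144 h, with 3 mice per route, dose and time point. Total drug was measured by microbiological agar diffusion assay; parameters came from noncompartmental analysis.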

[4] = Half life in ICR mouse at 20 mg/kg, ip; format: ADME, organism-based; set-up: dose 20 mg/kg, route intraperitoneal; details: in vivo; how it was run: as §1
Mus musculus [5] = test: fCmax in ICR mouse at 5 mg/kg, ip after 2 hrs; format: ADME, organism-based; set-up: dose 5 mg/kg, route intraperitoneal; details: in vivo
Mus musculus [6] = test: fCmax in ICR mouse at 20 mg/kg, ip after 2 hrs; format: ADME, organism-based; set-up: dose 20 mg/kg, route intraperitoneal; details: in vivo
[7] = Ratio of fAUC in ICR mouse at 20 mg/kg, ip to MIC against Bacillus anthracis Ames; format: functional; details: route intraperitoneal
How it was run: (§2)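 Female ICR mice (23 to 27 g) received a single i.p. dose of 5 or 20 mg/kg in 5% glucose. Plasma was taken by cardiac puncture from 0.08 to 144 h, with 3 mice per dose and time point. Total drug was measured by microbiological agar diffusion, and parameters were derived noncompartmentally. Free values assume 1.6% unbound and are divided by the Ames-strain MIC.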

Bacillus anthracis [8] = test: Antimicrobial activity against Bacillus anthracis str. Ames infected in BALB/c mouse prophylaxis model assessed as mouse survival at 120 mg/kg, ip administered 36 hrs post infection every 72 hrs for 14 days measured after 42 days; format: functional; details: route intraperitoneal
[9] = Cmax in ICR mouse at 5 mg/kg, ip after 2 hrs; format: ADME, organism-based; set-up: dose 5 mg/kg, route intraperitoneal; details: in vivo; how it was run: as §1
[10] = Ratio of fAUC in ICR mouse at 5 mg/kg, ip to MIC against Bacillus anthracis Ames; format: functional; details: route intraperitoneal; how it was run: as §2
Bacillus anthracis [11] = test: Antimicrobial activity against Bacillus anthracis str. Ames after 18-24 hrs by broth microdilution method; format: functional
[12] = Half life in ICR mouse at 5 mg/kg, ip; format: ADME, organism-based; set-up: dose 5 mg/kg, route intraperitoneal; details: in vivo; how it was run: as §1
Bacillus anthracis [13] = test: Antimicrobial activity against Bacillus anthracis str. Ames infected in BALB/c mouse prophylaxis model assessed as mouse survival at 60 mg/kg, ip administered 48 hrs post infection every 36 hrs for 14 days measured after 42 days; format: functional; details: route intraperitoneal
Mus musculus [14] = test: fAUC in ICR mouse at 5 mg/kg, ip; format: ADME, organism-based; set-up: dose 5 mg/kg, route intraperitoneal; details: in vivo
Bacillus anthracis [15] = test: Antimicrobial activity against Bacillus anthracis str. Ames infected in BALB/c mouse prophylaxis model assessed as mouse survival at 60 mg/kg, ip administered 36 hrs post infection every 36 hrs for 14 days measured after 42 days; format: functional; details: route intraperitoneal
[16] = Ratio of fCmax in ICR mouse at 20 mg/kg, ip single dose after 2 hrs to MIC for Bacillus anthracis Ames; format: functional; details: route intraperitoneal; how it was run: as §2
Bacillus anthracis [17] = test: Antimicrobial activity against Bacillus anthracis after 18-24 hrs by broth microdilution method; format: functional
[18] = AUC (0-infinity) in ICR mouse at 20 mg/kg, iv; format: ADME, organism-based; set-up: time infinity, dose 20 mg/kg, route intravenous; details: plasma; how it was run: as §1
Bacillus anthracis [19] = test: Antimicrobial activity against Bacillus anthracis str. Ames infected in BALB/c mouse prophylaxis model assessed as mouse survival at >=15 mg/kg, ip administered 24 hrs post infection every 36 hrs for 14 days measured after 42 days; format: functional
[20] = AUC (0-infinity) in ICR mouse at 5 mg/kg, iv; format: ADME, organism-based; set-up: time infinity, dose 5 mg/kg, route intravenous; details: plasma; how it was run: as §1
Bacillus anthracis [21] = test: Antimicrobial activity against Bacillus anthracis str. Ames infected in BALB/c mouse assessed as mouse survival at 30 mg/kg, ip bid administered 24 hrs post infection for 14 days measured after 42 days; format: functional; details: route intraperitoneal
Mus musculus [22] = test: T>MIC in ICR mouse at 20 mg/kg, ip; format: ADME, organism-based; set-up: dose 20 mg/kg, route intraperitoneal; details: in vivo
[23] = AUC in patient with skin and soft tissue infections at 1000 mg, iv after 7 days; format: ADME, organism-based; details: human, plasma
[24] = Ratio of fCmax in ICR mouse at 5 mg/kg, ip after 2 hrs to MIC for Bacillus anthracis Ames; format: functional; details: route intraperitoneal; how it was run: as §2
[25] = AUC (0-infinity) in ICR mouse at 20 mg/kg, ip; format: ADME, organism-based; set-up: time infinity, dose 20 mg/kg, route intraperitoneal; details: plasma; how it was run: as §1
Mus musculus [26] = test: T>MIC in ICR mouse at 5 mg/kg, ip; format: ADME, organism-based; set-up: dose 5 mg/kg, route intraperitoneal; details: in vivo
[27] = Plasma concentration in ICR mouse at 20 mg/kg, ip after 6 days; format: ADME, organism-based; set-up: dose 20 mg/kg, route intraperitoneal; how it was run: as §1
[28] = AUC (0-infinity) in ICR mouse at 5 mg/kg, ip; format: ADME, organism-based; set-up: dose 5 mg/kg, route intraperitoneal, time infinity; details: plasma; how it was run: as §1
Mus musculus [29] = test: fAUC in ICR mouse at 20 mg/kg, ip; format: ADME, organism-based; set-up: dose 20 mg/kg, route intraperitoneal; details: in vivo

CN[C@H]1C(=O)N[C@@H]2Cc3ccc(cc3)Oc3cc4cc(c3O[C@@H]3O[C@H](C(=O)O)[C@@H](O)[C@H](O)[C@H]3NC(=O)CCCCCCCCC(C)C)Oc3ccc(cc3Cl)[C@@H](O)[C@@H]3NC(=O)[C@H](NC(=O)[C@@H]4NC(=O)[C@@H](NC2=O)c2cc(cc(O)c2Cl)Oc2cc1ccc2O)c1ccc(O)c(c1)-c1c(O[C@H]2O[C@H](CO)[C@@H](O)[C@H](O)[C@@H]2O)cc(O)cc1[C@@H](C(=O)NCCCN(C)C)NC3=O [DALBAVANCIN]
Activity (Bacillus anthracis [1]): 80%
Activity (Bacillus anthracis [2]): 70%
Cmax [3]: 71300 ng/mL
half-life [4]: 53.4 h
fCmax (Mus musculus [5]): 0.24 mg/L
fCmax (Mus musculus [6]): 1.14 mg/L
Ratio [7]: 227
Activity (Bacillus anthracis [8]): 70%
Cmax [9]: 15200 ng/mL
Ratio [10]: 46.7
MIC (Bacillus anthracis [11]): 0.06 µg/mL (≈ 0.033 µM)
half-life [12]: 53.4 h
Activity (Bacillus anthracis [13]): 70%
fAUC (Mus musculus [14]): 2.8 µg·h/mL
Activity (Bacillus anthracis [15]): 70%
Ratio [16]: 19
MIC50 (Bacillus anthracis [17]): 0.06 µg/mL (≈ 0.033 µM)
MIC90 (Bacillus anthracis [17]): 0.25 µg/mL (≈ 0.138 µM)
AUC(0-inf) [18]: 1070 µg·h/mL
Activity (Bacillus anthracis [19]): 80%
AUC(0-inf) [20]: 200 µg·h/mL
Activity (Bacillus anthracis [21]): 100%
T>MIC (Mus musculus [22]): 38 h
AUC at 168 h [23]: 756 µg·h/mL
Ratio [24]: 4
AUC(0-inf) [25]: 848 µg·h/mL
T>MIC (Mus musculus [26]): 17.8 h
concentration at 144 h [27]: ≥ 400 ng/mL
AUC(0-inf) [28]: 176 µg·h/mL
fAUC (Mus musculus [29]): 13.6 µg·h/mL

CN[C@H](CC(C)C)C(=O)N[C@H]1C(=O)N[C@@H](CC(N)=O)C(=O)N[C@H]2C(=O)N[C@H]3C(=O)N[C@H](C(=O)N[C@H](C(=O)O)c4cc(O)cc(O)c4-c4cc3ccc4O)[C@H](O)c3ccc(c(Cl)c3)Oc3cc2cc(c3O[C@@H]2O[C@H](CO)[C@@H](O)[C@H](O)[C@H]2O[C@H]2C[C@](C)(N)[C@H](O)[C@H](C)O2)Oc2ccc(cc2Cl)[C@H]1O [VANCOMYCIN]
MIC (Bacillus anthracis [17]): 2 µg/mL (≈ 1.38 µM)
